ChEMBL document CHEMBL4266041, “Hydroxybiphenylamide GroEL/ES Inhibitors Are Potent Antibacterials against Planktonic and Biofilm Forms of Staphylococcus aureus” (J Med Chem, 2018)

Experiments:
Klebsiella pneumoniae = test: Antibacterial activity against Klebsiella pneumoniae ATCC 13883 after 6 to 8 hrs by bacterial proliferation assay; format: functional, organism-based
In short: (§1)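 Bacterial growth inhibition in liquid culture. The highest concentration tested was 100 µM. The mean was back-calculated from the average log value. Values above the top concentration were set 0.1 log unit higher.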

[1] = Inhibition of refolded MDH (unknown origin) preincubated with Escherichia coli GroEL/GroES for 45 mins in absence of compound followed by compound addition and measured for 20 to 35 mins by spectrometric analysis
Enterococcus faecium = test: Antibacterial activity against Enterococcus faecium ATCC 19434 after 24 hrs by bacterial proliferation assay; format: functional, organism-based; settings: ATCC 19434, 24 h
Enterobacter cloacae = test: Antibacterial activity against Enterobacter cloacae subsp. cloacae ATCC 13047 after 24 hrs by bacterial proliferation assay; format: functional, organism-based; settings: subsp. cloacae ATCC 13047, 24 h; in short: as §1
E. coli GroEL/ES [2] = biological target: T1, E. coli GroEL/ES (Escherichia coli, UniProt P0A6F5); test: Inhibition of Escherichia coli GroEL expressed in Escherichia coli DH5alpha/Escherichia coli GroES expressed in Escherichia coli BL21 (DE3) assessed as reduction in GroEL/GroES-mediated denatured MDH refolding after 20 to 40 mins by spectrometric analysis
T1 sequence (P0A6F5 whole entry, looked up): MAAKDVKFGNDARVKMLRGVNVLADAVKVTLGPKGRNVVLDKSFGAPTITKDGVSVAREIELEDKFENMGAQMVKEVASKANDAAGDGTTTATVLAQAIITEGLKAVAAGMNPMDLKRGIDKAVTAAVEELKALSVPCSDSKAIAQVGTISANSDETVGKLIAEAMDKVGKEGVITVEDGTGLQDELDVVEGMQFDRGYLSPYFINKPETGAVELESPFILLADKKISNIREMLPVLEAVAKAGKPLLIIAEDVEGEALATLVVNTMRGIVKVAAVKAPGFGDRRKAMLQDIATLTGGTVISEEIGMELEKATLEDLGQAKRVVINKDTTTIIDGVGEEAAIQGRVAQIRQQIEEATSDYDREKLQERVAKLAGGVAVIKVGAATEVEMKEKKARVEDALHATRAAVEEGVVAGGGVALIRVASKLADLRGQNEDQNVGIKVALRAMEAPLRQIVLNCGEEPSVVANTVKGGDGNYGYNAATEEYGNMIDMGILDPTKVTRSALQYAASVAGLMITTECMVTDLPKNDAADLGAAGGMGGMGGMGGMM
In short: (§2)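 Uses E. coli GroEL/ES with a denatured MDH or rhodanese reporter. GroEL first forms a binary complex with the denatured reporter. Refolding is started by adding ATP and GroES, then reporter enzyme activity is read. DMSO is the negative control. IC50 values from replicate curves are log-averaged after ROUT outlier screening.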

[3] = Cytotoxicity against human THLE3 cells assessed as reduction in cell viability after 48 hrs by Alamar Blue reporter assay; settings: 48 h
[4] = biological target: T2, Thiosulfate sulfurtransferase (Homo sapiens, UniProt Q16762); test: Inhibition of refolded rhodanese (unknown origin) preincubated with Escherichia coli GroEL/GroES for 60 mins in absence of compound followed by compound addition by spectrometric analysis
T2 sequence (Q16762 whole entry): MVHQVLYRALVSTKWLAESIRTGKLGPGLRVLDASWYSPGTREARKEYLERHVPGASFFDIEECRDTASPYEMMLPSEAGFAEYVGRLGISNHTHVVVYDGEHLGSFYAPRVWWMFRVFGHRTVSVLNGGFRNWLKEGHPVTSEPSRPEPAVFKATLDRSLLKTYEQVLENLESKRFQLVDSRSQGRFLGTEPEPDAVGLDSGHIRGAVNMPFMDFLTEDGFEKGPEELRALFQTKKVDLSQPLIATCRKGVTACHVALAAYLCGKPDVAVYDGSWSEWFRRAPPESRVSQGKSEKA

Pseudomonas aeruginosa = test: Antibacterial activity against Pseudomonas aeruginosa ATCC 10145 after 24 hrs by bacterial proliferation assay; format: functional, organism-based; settings: ATCC 10145, 24 h; in short: as §1
Staphylococcus aureus [5] = test: Antibacterial activity against methicillin-resistant Staphylococcus aureus ATCC BAA-44 after 6 to 8 hrs by bacterial proliferation assay; format: functional, organism-based; settings: Staphylococcus aureus, ATCC BAA-44
E. coli GroEL/ES [6] = biological target: T1, E. coli GroEL/ES; test: Inhibition of Escherichia coli GroEL expressed in Escherichia coli DH5alpha/Escherichia coli GroES expressed in Escherichia coli BL21 (DE3) assessed as reduction in GroEL/GroES-mediated denatured rhodanese refolding after 45 mins by spectrometric analysis; in short: as §2
HSP60/HSP10 = HSP60/HSP10 (Homo sapiens, UniProt P10809); test: Inhibition of human N-terminal octa-His-tagged HSP60 expressed in Escherichia coli Rosetta(DE3) pLysS/human HSP10 expressed in Escherichia coli Rosetta(DE3) assessed as reduction in HSP60/HSP10-mediated denatured MDH refolding after 40 to 60 mins by spectrometric analysis
Chain of HSP60/HSP10 (P10809 whole entry): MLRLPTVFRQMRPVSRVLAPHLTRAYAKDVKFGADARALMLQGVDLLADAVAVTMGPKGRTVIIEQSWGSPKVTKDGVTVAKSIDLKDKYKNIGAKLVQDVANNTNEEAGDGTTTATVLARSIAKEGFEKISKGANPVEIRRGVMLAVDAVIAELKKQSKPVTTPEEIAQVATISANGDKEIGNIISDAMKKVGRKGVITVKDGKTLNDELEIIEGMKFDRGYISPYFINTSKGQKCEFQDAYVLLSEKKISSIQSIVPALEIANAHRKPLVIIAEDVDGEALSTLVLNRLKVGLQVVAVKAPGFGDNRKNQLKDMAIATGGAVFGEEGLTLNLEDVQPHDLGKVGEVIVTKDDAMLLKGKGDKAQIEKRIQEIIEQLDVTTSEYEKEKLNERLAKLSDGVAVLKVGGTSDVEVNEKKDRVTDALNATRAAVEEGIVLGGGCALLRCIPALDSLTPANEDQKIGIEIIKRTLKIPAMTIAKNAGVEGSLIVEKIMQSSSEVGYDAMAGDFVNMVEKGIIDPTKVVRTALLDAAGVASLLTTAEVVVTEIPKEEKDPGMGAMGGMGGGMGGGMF
Chain of HSP60/HSP10 (P61604 whole entry, further chain): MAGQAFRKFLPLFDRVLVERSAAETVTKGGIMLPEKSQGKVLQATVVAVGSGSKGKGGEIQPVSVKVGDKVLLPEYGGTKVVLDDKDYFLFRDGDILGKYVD
In short: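 Human HSP60/10 refolding of denatured MDH, run the same way as the GroEL/ES-dMDH assay. A binary complex of chaperonin and denatured MDH is formed, and refolding is started with ATP and HSP10. MDH activity is the read-out. DMSO is the negative control. IC50 values from replicate curves are log-averaged after ROUT outlier screening.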

Acinetobacter baumannii = test: Antibacterial activity against Acinetobacter baumannii ATCC 19606 after 24 hrs by bacterial proliferation assay; format: functional, organism-based; settings: ATCC 19606 = CIP 70.34 = JCM 6841, 24 h; in short: as §1
Staphylococcus aureus [7] = test: Antibacterial activity against Staphylococcus aureus ATCC 25923 after 6 to 8 hrs by bacterial proliferation assay; format: functional, organism-based
HEK293 = test: Cytotoxicity against HEK293 cells assessed as reduction in cell viability after 48 hrs by Alamar Blue reporter assay; settings: human, hek293, 48 h

| Structure (SMILES) | EC50 (Klebsiella pneumoniae) | IC50 [1] | EC50 (Enterococcus faecium) | EC50 (Enterobacter cloacae) | IC50 (E. coli GroEL/ES [2]) | CC50 [3] | IC50 [4] | EC50 (Pseudomonas aeruginosa) | EC50 (Staphylococcus aureus [5]) | IC50 (E. coli GroEL/ES [6]) | IC50 (HSP60/HSP10) | EC50 (Acinetobacter baumannii) | EC50 (Staphylococcus aureus [7]) | CC50 (HEK293) |
| --- | --- | --- | --- | --- | --- | --- | --- | --- | --- | --- | --- | --- | --- | --- |
| O=C(Nc1ccc(Sc2nc3ccccc3s2)c(Cl)c1)c1cc(Br)ccc1O | > 100 µM | > 63 µM | 15 µM | > 100 µM | 37 µM | 14 µM | > 100 µM | > 100 µM | 0.17 µM | 11 µM | > 100 µM | > 100 µM | 0.12 µM | 45 µM |
| O=C(Nc1ccc(Sc2nc3ccccc3s2)cc1)c1cccc(Br)c1 | > 100 µM | > 63 µM | > 100 µM | > 100 µM | > 100 µM | 82 µM | > 100 µM | > 100 µM | > 100 µM | > 100 µM | > 100 µM | > 100 µM | > 100 µM | 74 µM |
| COc1ccc(Br)cc1C(=O)Nc1ccc(Sc2nc3ccccc3s2)cc1 | > 100 µM | > 63 µM | > 100 µM | > 100 µM | > 100 µM | > 100 µM | > 100 µM | > 100 µM | > 100 µM | > 100 µM | > 100 µM | > 100 µM | > 100 µM | > 100 µM |
| COc1ccc(Br)cc1C(=O)Nc1cccc(Cl)c1 | > 100 µM | > 63 µM | > 100 µM | > 100 µM | > 100 µM | 94 µM | > 100 µM | > 100 µM | > 100 µM | > 100 µM | > 100 µM | > 100 µM | > 100 µM | > 100 µM |
| COc1c(Br)cc(Br)cc1C(=O)Nc1ccccc1 | > 100 µM | > 63 µM | > 100 µM | > 100 µM | > 100 µM | > 100 µM | > 100 µM | > 100 µM | > 100 µM | > 100 µM | > 100 µM | > 100 µM | > 100 µM | > 100 µM |
| O=C(Nc1cccc(Cl)c1)c1cccc(Br)c1 | > 100 µM | > 63 µM | > 100 µM | > 100 µM | > 100 µM | 50 µM | > 100 µM | > 100 µM | 68 µM | > 100 µM | > 100 µM | > 100 µM | 47 µM | 51 µM |
| COc1ccccc1C(=O)Nc1ccc(Sc2nc3ccccc3s2)cc1 | > 100 µM | > 63 µM | > 100 µM | > 100 µM | > 100 µM | > 100 µM | > 100 µM | > 100 µM | > 100 µM | > 100 µM | > 100 µM | > 100 µM | > 100 µM | > 100 µM |
| COc1c(Br)cccc1C(=O)Nc1ccc(Sc2nc3ccccc3s2)c(Cl)c1 | > 100 µM | > 63 µM | > 100 µM | > 100 µM | > 100 µM | > 100 µM | > 100 µM | > 100 µM | > 100 µM | > 100 µM | > 100 µM | > 100 µM | > 100 µM | > 100 µM |
| COc1ccccc1C(=O)Nc1ccccc1 | > 100 µM | > 63 µM | > 100 µM | > 100 µM | > 100 µM | > 100 µM | > 100 µM | > 100 µM | > 100 µM | > 100 µM | > 100 µM | > 100 µM | > 100 µM | > 100 µM |
| O=C(Nc1ccccc1)c1cccc(Br)c1O | > 100 µM | > 63 µM | > 100 µM | > 100 µM | > 100 µM | 56 µM | > 100 µM | > 100 µM | 10 µM | > 100 µM | > 100 µM | > 100 µM | 6.4 µM | 82 µM |
| O=C(Nc1ccc(Sc2nc3ccccc3s2)cc1)c1ccccc1 | > 100 µM | > 63 µM | > 100 µM | > 100 µM | > 100 µM | > 100 µM | > 100 µM | > 100 µM | > 100 µM | > 100 µM | > 100 µM | > 100 µM | > 100 µM | > 100 µM |
| O=C(Nc1ccccc1)c1cc(Br)cc(Br)c1 | > 100 µM | > 63 µM | > 100 µM | > 100 µM | > 100 µM | > 100 µM | > 100 µM | > 100 µM | > 100 µM | > 100 µM | > 100 µM | > 100 µM | > 100 µM | > 100 µM |
| O=C(Nc1ccc(Sc2nc3ccccc3s2)c(Cl)c1)c1cccc(Br)c1 | > 100 µM | > 63 µM | > 100 µM | > 100 µM | > 100 µM | 88 µM | > 100 µM | > 100 µM | > 100 µM | > 100 µM | > 100 µM | > 100 µM | > 100 µM | > 100 µM |
